From PubChem
Sampled rows, rich in hits. Any-hit rate of the full collection: about 1.5%.
FLuc act counter – FLuc activators, initial screening, artefact control for FLuc-dependent activation tests, biochemical, ATPlite luminescence | Luciferin 4-monooxygenase (Photinus pyralis), P08659 | ATPlite luciferase biochemical, 10 min; 0 = ATP-free wells, 1 = DMSO control | activation factor at 10 µM | 200,000 tested, under 10 active | AID 1027, 2008;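 active = luciferase activation factor, scaled between plate controls, of at least 2 with compound at 10 µM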
Target sequence (P08659 whole entry, looked up): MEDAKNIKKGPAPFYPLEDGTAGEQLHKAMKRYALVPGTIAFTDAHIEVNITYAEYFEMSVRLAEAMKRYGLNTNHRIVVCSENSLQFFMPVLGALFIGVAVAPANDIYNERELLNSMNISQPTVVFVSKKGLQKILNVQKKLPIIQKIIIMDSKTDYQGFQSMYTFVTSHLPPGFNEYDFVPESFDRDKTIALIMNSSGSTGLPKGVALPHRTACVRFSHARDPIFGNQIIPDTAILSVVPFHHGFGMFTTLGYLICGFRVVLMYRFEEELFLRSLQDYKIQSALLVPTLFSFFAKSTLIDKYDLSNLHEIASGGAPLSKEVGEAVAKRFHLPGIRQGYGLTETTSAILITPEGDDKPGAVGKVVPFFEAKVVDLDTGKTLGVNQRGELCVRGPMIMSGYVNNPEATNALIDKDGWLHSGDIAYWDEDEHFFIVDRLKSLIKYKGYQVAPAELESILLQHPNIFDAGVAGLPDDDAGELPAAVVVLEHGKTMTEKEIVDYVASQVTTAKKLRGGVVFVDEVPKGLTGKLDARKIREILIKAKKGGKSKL
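Material: Luciferase/luciferin reagent mix; Doses: test compounds dosed from 2 mM stocks in 100% DMSO; Schedule: 10 min incubation after luciferase reagent addition, room temperature; Measured by: luminescence from luciferase reaction; Read-out: luminescence gain marking luciferase activators.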
TRAIL sens C8 – viability loss with TRAIL in NB7+C8 cells, primary screen, TRAIL sensitizer project, cell-based, ATPlite luminescence; inhibition (viability loss, TRAIL sensitization), % at 10 µM; 360,000 compounds, 1% hits; AID 624354, 2012;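 active = compounds causing at least 50% loss of cell viability in the single-dose screen, relative to plate controls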
PPC-1+TRAIL kill – compounds killing PPC-1 cancer cells with TRAIL present, primary screen, TRAIL potentiator project, ATPLite luminescence, uHTS; PPC-1 cells + TRAIL, ATPLite viability luminescence; cell killing (% activity), % at 4 µM or 5 µM; 220,000 compounds, 0.41% hits;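 active = cell killing above 50% in the first pass at 4 µM, then a duplicate retest at 5 µM averaging 50% or more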;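 note: plate controls were cells with TRAIL plus DMSO for no effect and medium-only wells lacking cells for full effect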
FLuc inhib CS – firefly luciferase enzyme inhibitors, primary screen, artefact control for luciferase-based inhibitor screens, biochemical, luminescence, ATPLite; 200,000 compounds, 1.5% hits; Luciferin 4-monooxygenase (Photinus pyralis), P08659; AID 1006, 2008; inhibition, % at 10 µM; 10 min;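 active = inhibition above about 50% when tested at 10 µM, limit read from the data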
PPC-1 tox – cytotoxicity in PPC-1 cells, confirmation, cytotoxicity control for TRAIL apoptosis potentiator project, cell-based, ATP content luminescence. 1,200 compounds, 50% hits. shares compounds with PPC-1+TRAIL kill. AID 1447, 2008. cytotoxicity, % at 5 µM. PPC-1 viability, ATPlite luminescence, overnight;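 active = reconfirmed compounds whose average cytotoxicity reaches 50% or more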;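 note: 0% = DMSO-treated cells and 100% = wells holding medium but no cells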
An asterisk follows results filed as active; . = no result given.

SMILES | FLuc act counter | TRAIL sens C8 | PPC-1+TRAIL kill | FLuc inhib CS | PPC-1 tox
CCC(C)(C)c1ccc(OCCCC[n+]2cccc(C)c2)c(C(C)(C)CC)c1 | 1.1 | 13.8 | 35.5 | -7.2 | 36.8
CCC(=O)N1CCCC(C)(C(=O)Nc2ccc(C)c(C)c2)C1 (stereo unspecified) | . | -10.8 | . | . | .
CCN(CC)CCN(Cc1cc2cc3c(cc2[nH]c1=O)OCO3)C(=S)NC | . | -11.7 | . | . | .
COc1cc(Br)c(S(=O)(=O)Nc2c(C)n(C)n(-c3ccccc3)c2=O)cc1OC | 1.1 | -4.9 | 5.2 | -7.4 | 5.5
CCOC(=O)c1[nH]c2ccc(F)cc2c1NC(=O)C1=COCCO1 | 1 | -3.9 | -0.7 | 0.8 | -6.9
O=C(O)c1ccccc1NC(=O)C1CCCO1 (stereo unspecified) | 1 | -14.5 | 6.8 | -1.7 | 6.4
O=C(O)CC1=C(O)C(=O)N(c2ccccc2)C1c1ccccc1 (stereo unspecified) | 1 | 1.4 | -27.8 | -0.7 | -5.8
COCCn1c(SCC(=O)N(C)c2ccccc2)nc2c([nH]c3ccccc32)c1=O | . | -0.9 | . | . | .
Cc1cc(N2CCOCC2)n2ncc(-c3ccccc3)c2n1 | 0.2 | 69.5* | 47.7 | 84.4* | 48.0
Nc1ccc(/C=C/c2ccc3ncccc3c2)cc1 | . | 46.7 | 68.6* | . | 69.5*
O=C(Nc1ccc(Cl)c(Cl)c1)c1ccc2c(c1)OCO2 | . | 16.5 | . | . | .
O=C(c1ccoc1)N1CCN(c2cc(-c3ccccc3)nc3cc(-c4ccccc4)nn23)CC1 | . | 43.3 | . | . | .
CCOC(=O)c1sc(-c2ccccc2)nc1C | 0.9 | 2.5 | 19.5 | 9.3 | .
Cc1cc(C)n2nc(SCC(=O)N3CC(C)CC(C)C3)nc2n1 (stereo unspecified) | . | 11.4 | . | . | .
Clc1cccc(-c2cc3nc4c(c(N5CCOCC5)n3n2)CCCC4)c1 | 1 | 17.1 | 10.9 | 0.5 | 11.5
CC(=O)Nc1cc(C(=O)OCC(=O)c2ccc(Cl)cc2Cl)ccc1C | 0.7 | -5.5 | 40.1 | 31.7 | .
Cn1c(=N)n(CC(=O)c2ccc(Br)s2)c2ccccc21 | 1.1 | 18.4 | 6.7 | -5.2 | .
CCCc1ccc(C(=O)NC(=O)c2ccccc2O)cc1 | . | 74.2* | 60.9* | . | 60.6*
Cc1ccc(C(=O)n2c(N)nc3ccccc32)cc1 | 0 | 95.2* | 92.2* | 96.7* | 92.8*
COc1ccc(CN(C)C(=O)Cn2ccc(N)nc2=O)cc1OC | . | -3.1 | . | . | .
O=c1cc(-c2ccccc2)[nH]c2nc3ccccc3n12 | 0.2 | 84.4* | 69.9* | 84.1* | 64.7*
Cc1cc(C(=O)N/N=C/c2c(C)nn(-c3ccccc3)c2Cl)n[nH]1 | . | 31.6 | 5.0 | . | .
Cc1ccnc(NC(=O)c2ccc3c(c2)OCO3)c1 | 0.1 | 77.4* | 74.5* | 91.5* | 74.2*
COc1ccccc1-c1cnc(C(O)c2c(C)cc(C)cc2C)[nH]1 (stereo unspecified) | . | 0.4 | . | . | .
C#CC(=O)N(c1ccc(OC)c(OC)c1)C(C(=O)NC1CCCC1)c1cccs1 (stereo unspecified) | 1.1 | 90.3* | 98.5* | -7.6 | 98.2*
SMILES | FLuc act counter | TRAIL sens C8 | PPC-1+TRAIL kill | FLuc inhib CS | PPC-1 tox
CSc1cccc(NC(=O)c2cc(S(=O)(=O)N3CCc4ccccc43)cn2C)c1 | . | -9.5 | . | . | .
O=C(/C=C/Nc1ccc(F)cc1)c1ccc(Br)cc1 | 0.6 | 24.7 | 13.3 | 38.8 | .
O=C(Nc1ccccc1C(=O)N1CCCC1)c1cccc(S(=O)(=O)N2CCCCC2)c1 | 1.1 | -4.2 | -21.4 | -5.8 | -14.7
CCOC(=O)c1cn[nH]c1NC(=S)Nc1ccc(OC)cc1 | . | 67.1* | 60.1* | . | 59.4*
C=CCC1(/C=N/O)CCOC(C)(C)C1 (stereo unspecified) | . | 7.0 | -3.1 | . | .
COC(=O)C(NC(=O)c1ccccc1C(=O)O)c1ccc2ccccc2c1 (stereo unspecified) | . | 8.2 | . | . | .
N#Cc1c(SCC(=O)N2CCCCC2)nsc1SCC(=O)N1CCCCC1 | 1 | 6.2 | 2.9 | -4.8 | 18.2
COc1ccc(NC(=O)CN2CCN(CC(=O)Nc3cc(OC)cc(OC)c3)CC2)cc1 | 1 | 5.5 | -1.8 | 1.9 | 4.5
CCOC(=O)CNC(=O)CSc1nnc(NC(=O)c2ccc(C)cc2)s1 | 0.1 | 88.1* | 91.8* | 94.0* | 91.8*
COc1ccc(-c2nnc(SCC#N)o2)cc1 | 1 | 4.0 | 9.6 | -0.4 | .
CCCCCCCn1c2c(c(=N)c3c1CCC3)CCCC2 | 1 | 40.2 | 30.8 | -4.7 | 26.0
